The subject of assay [1] is HCT-116. As to the kind of experiment: Anticancer activity against human HCT116 cells. Type of assay: functional. Summed up:
(§1)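 NCI-DTP 60 cell line screen; GI50 values supplied by NCI-DTP. HCT-116 GI50 for some entries determined instead by a separate group (Henry Ford Hospital). Compounds failing initial single-dose testing at 10 μM (<25% growth inhibition) were not taken to five-dose testing.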

The test system of assay [2] is MDA-MB-231. The assay is described as follows: Anticancer activity against human MDA-MB-231 cells. In kind it is functional. The method, boiled down: as §1
Assay [3] relates to HCT-116. As to the kind of experiment: Antimicrofilament activity in human HCT116 cells assessed as loss of microfilament at 0.05 uM by rhodamine-phalloidin staining. In kind it is functional, cell-based.
In assay [4] the test system is HCT-116. As to the kind of experiment: Antimicrofilament activity in human HCT116 cells assessed as loss of microfilament at 0.01 uM by rhodamine-phalloidin staining. Type of assay: functional, cell-based.
Assay [5] concerns HCT-116. As to the kind of experiment: Antimicrofilament activity in human HCT116 cells assessed as loss of microfilament at 0.1 uM by rhodamine-phalloidin staining. In kind it is functional, cell-based.
Assay [6] deals with HCT-116. The assay is described as follows: Antimicrofilament activity in human HCT116 cells assessed as loss of microfilament network at 0.5 uM by rhodamine-phalloidin staining. In kind it is functional, cell-based.
For assay [7], the system named is HCT-116. As to the kind of experiment: Antimicrofilament activity in human HCT116 cells assessed as loss of microfilament at 1 uM by rhodamine-phalloidin staining. In kind it is functional, cell-based.
The test system of assay [8] is HCT-116. As to the kind of experiment: Antimicrofilament activity in human HCT116 cells assessed as loss of microfilament at 5 uM by rhodamine-phalloidin staining. In kind it is functional, cell-based.
In assay [9] the test system is IGROV-1. As to the kind of experiment: Anticancer activity against human IGROV1 cells. In kind it is functional. The method, boiled down:
as §1

For assay [10], the system named is U-251. As to the kind of experiment: Anticancer activity against human U251 cells. Type of assay: functional. Summed up: as §1
For assay [11], the system named is NCI-H522. As to the kind of experiment: Anticancer activity against human NCI-H522 cells. In kind it is functional. Summed up:
as §1

Assay [12] concerns DU-145. The assay is described as follows: Anticancer activity against human DU145 cells. Type of assay: functional. Summed up:
as §1

Assay [13] deals with A498. The assay is described as follows: Anticancer activity against human A498 cells. Type of assay: functional. Summed up: as §1
Assay [14] relates to LOX IMVI. As to the kind of experiment: Anticancer activity against human LOXIMVI cells. In kind it is functional. The method, boiled down: as §1
Assay [15] relates to HCT-116. The assay is described as follows: Antimicrofilament activity in human HCT116 cells assessed as total loss of microfilament network at 1 uM by rhodamine-phalloidin staining. Type of assay: functional, cell-based.
The subject of assay [16] is HCT-116. The assay is described as follows: Antimicrofilament activity in human HCT116 cells assessed as total loss of microfilament network at 0.5 uM by rhodamine-phalloidin staining. In kind it is functional, cell-based.
Assay [17] relates to HCT-116. The assay is described as follows: Antimicrofilament activity in human HCT116 cells assessed as total loss of microfilament network at 5 uM by rhodamine-phalloidin staining. Type of assay: functional, cell-based.
Assay [18] relates to HCT-116. As to the kind of experiment: Antimicrofilament activity in human HCT116 cells assessed as complete loss of microfilament network at 0.5 uM to 5 uM by rhodamine-phalloidin staining.
Assay [19] has as its system HCT-116. As to the kind of experiment: Antimicrofilament activity in human HCT116 cells assessed as additional loss of microfilament at 1 uM by rhodamine-phalloidin staining. In kind it is functional, cell-based.
In assay [20] the test system is HCT-116. As to the kind of experiment: Antimicrofilament activity in human HCT116 cells assessed as additional loss of microfilament at 5 uM by rhodamine-phalloidin staining. In kind it is functional, cell-based.
For assay [21], the system named is HCT-116. As to the kind of experiment: Antimicrofilament activity in human HCT116 cells assessed as complete loss of microfilament network at GI50 concentration by rhodamine-phalloidin staining. Type of assay: functional, cell-based.
Assay [22] relates to HCT-116. The assay is described as follows: Antimicrofilament activity in human HCT116 cells assessed as additional loss of microfilament network at 0.5 uM by rhodamine-phalloidin staining. Type of assay: functional, cell-based.
Assay [23] deals with HCT-116. As to the kind of experiment: Antimicrofilament activity in human HCT116 cells assessed as additional loss of microfilament at 0.1 uM by rhodamine-phalloidin staining. Type of assay: functional, cell-based.
The subject of assay [24] is HCT-116. As to the kind of experiment: Anticancer activity against human HCT116 cells at 10 uM. In kind it is functional.

Activity calls are given as the source filed them. The calls are words filed in the database; no cut-off is given here.

With `C/C1=C\[C@H](C)C[C@H](C)OC(=O)/C=C(/c2ccc(O)c(O)c2)NC(=O)[C@@H](Cc2c(Br)[nH]c3ccccc23)N(C)C(=O)[C@H](C)NC(=O)[C@@H](C)C1`, the GI50 (usually the concentration giving 50% growth inhibition) in assay [1] stood at 3840 nM; in [2] it was 2320 nM. In addition, the outcome in [3], in assay [4], in assay [5], in assay [7] and in assay [8] was inactive. Also, the outcome in assay [6] was Active.
For the molecule `C/C1=C\[C@H](C)C[C@H](C)OC(=O)C[C@H](c2ccc(O)cc2)NC(=O)[C@@H](Cc2c(Br)[nH]c3cc(Br)ccc23)N(C)C(=O)[C@H](C)NC(=O)[C@@H](C)C1` [JASPLAKINOLIDE R1], the concentration for 50% growth inhibition (GI50) in assay [1] came out at 60 nM; in [2], 90 nM; in assay [9], 30 nM; in assay [10] it was 30 nM; in assay [11], 3 nM; in assay [12], 310 nM. For the same molecule, the GI50 in assay [13] and in assay [14] was 40 nM each time. Besides, the outcome in assay [3], in [4] and in [5] was inactive. In addition, the result in assay [15], in [16], in [17] and in [18] was Active.
`CC[C@@H]1NC(=O)[C@@H](C)C/C(C)=C/[C@H](C)C[C@H](C)OC(=O)C[C@H](c2ccc(O)cc2)NC(=O)[C@@H](Cc2c(Br)[nH]c3ccccc23)N(C)C1=O` [JASPLAKINOLIDE D]: the GI50 turned out to be 20 nM in assay [1]; 20 nM in [2]; 8 nM in [9]; 10 nM in assay [10]; 30 nM in assay [11]; 20 nM in assay [12]. Moreover, the GI50 in [13] amounted to 2 nM; in [14], 3 nM.
`COC(=O)C[C@@H](NC(=O)[C@@H](Cc1c(Br)[nH]c2ccccc12)N(C)C(=O)[C@H](C)NC(=O)[C@@H](C)C/C(C)=C/[C@H](C)C[C@H](C)O)c1ccc(O)cc1` came in with a GI50 in [1] of 270 nM. Also, the outcome in assay [3], in assay [4] and in assay [5] was inactive. The outcome in assay [6], in assay [19] and in [20] was Active.
As to `C/C(=C\[C@H](C)C[C@H](C)O)C[C@H](C)C(=O)N[C@@H](C)C(=O)N(C)[C@H](Cc1c(Br)[nH]c2ccccc12)C(N)=O`, the concentration for 50% growth inhibition (GI50) in assay [1] was 11100 nM; in assay [2], 22300 nM. The result in assay [3], in assay [4], in assay [5], in [7] and in [8] was inactive. In addition, the result in assay [6] was Active.
As for `C/C1=C\[C@H](C)C[C@H](C)OC(=O)C[C@H](c2ccc(O)cc2)NC(=O)[C@@H](Cc2c(Br)[nH]c3ccccc23)N(C)C(=O)[C@H](C)NC(=O)CC1` [JASPLAKINOLIDE F], the GI50 in [1] amounted to 110 nM; in [2], 260 nM; in assay [9], 20 nM; in assay [10], 50 nM; in assay [11], 610 nM; in assay [12], 290 nM. Moreover, the figures for the GI50 in assay [13] and in assay [14] were 210 nM and 30 nM, respectively.
For the molecule `C/C1=C\[C@H](C)C[C@H](C)OC(=O)C[C@H](c2ccc(O)cc2)NC(=O)[C@@H](Cc2c[nH]c3ccccc23)N(C)C(=O)[C@H](C)NC(=O)[C@@H](C)C1` [JASPLAKINOLIDE Q], the concentration for 50% growth inhibition (GI50) in [1] turned out to be 50 nM; in [2], 70 nM; in assay [9], 10 nM; in [10], 30 nM; in [11], 160 nM; in assay [12], 100 nM. For the same molecule, the GI50 was determined as 80 nM in [13] and 20 nM in [14].
As for `C/C(=C\[C@H](C)C[C@H](C)O)C[C@H](C)C(=O)N[C@@H](C)C(=O)N(C)[C@H](Cc1c(Br)[nH]c2ccccc12)C(=O)N[C@H](CC(=O)O)c1ccc(O)cc1` [JASPLAKINOLIDE Z1], the GI50 was 13700 nM in assay [1]; 2500 nM in assay [2]; 1760 nM in assay [9]; 600 nM in assay [10]; 120 nM in [11]; 18800 nM in assay [12]. Also, the GI50 in assay [14] is 280 nM. The outcome in assay [3], in assay [4], in [5], in assay [7] and in [8] was inactive. Besides, in [6], the outcome was Active.
For `CCOC(=O)C[C@@H](NC(=O)[C@@H](Cc1c(Br)[nH]c2ccccc12)N(C)C(=O)[C@H](C)NC(=O)[C@@H](C)C/C(C)=C/[C@H](C)C[C@H](C)O)c1ccc(O)cc1`, the GI50 in assay [1] came to 280 nM; in assay [2], 740 nM; in assay [9] it was 170 nM; in [10], 50 nM; in [11], 40 nM; in [12], 3720 nM. The GI50 worked out at 440 nM in assay [13] and 160 nM in assay [14]. Besides, the outcome in assay [3], in assay [4] and in assay [5] was inactive. Further, the result in assay [6], in [21], in [19] and in assay [20] was Active.
Take `C=C1C[C@H](C)C(=O)N[C@@H](C)C(=O)N(C)[C@H](Cc2c(Br)[nH]c3ccccc23)C(=O)N[C@@H](c2ccc(O)cc2)CC(=O)O[C@@H](C)C[C@@H](C)C1=O` [JASPLAKINOLIDE B]: the results for the GI50 in assay [1] and in assay [2] were 140 nM and 40 nM, respectively. Moreover, the result in [3] and in assay [4] was inactive. Moreover, the result in assay [5], in [22], in [21], in [19] and in [20] was Active.
For the molecule `C/C1=C\[C@H](C)C[C@H](C)OC(=O)C[C@H](c2ccc(O)cc2)NC(=O)[C@@H](Cc2c(Br)[nH]c3ccccc23)NC(=O)[C@H](C)NC(=O)[C@@H](C)C1` [JASPLAKINOLIDE M], the GI50 is 130 nM in [1]; 210 nM in assay [2]; 30 nM in assay [9]; 60 nM in [10]; 200 nM in [11]; 250 nM in assay [12]. Besides, the GI50 in assay [13] came to 170 nM; in assay [14] it was 20 nM.
Regarding `C/C1=C\[C@H](C)C[C@H](C)OC(=O)C[C@H](c2ccc(O)c(O)c2)NC(=O)[C@@H](Cc2c(Br)[nH]c3ccccc23)N(C)C(=O)[C@H](C)NC(=O)[C@@H](C)C1`, the result in assay [23], in assay [3], in assay [15], in assay [16], in [17] and in assay [18] was Active. Moreover, the GI50 was determined as 70 nM in [1]; 90 nM in assay [2]; 30 nM in [9]; 40 nM in assay [10]; 60 nM in [11]; 80 nM in assay [12]. In addition, the GI50 in [13] came out at 10 nM; in [14] it was 7 nM. In addition, the outcome in assay [4] was inactive.
In the case of `C/C(=C\[C@H](C)C[C@H](C)OC(=O)CC(=O)c1ccc(O)c(O)c1)C[C@H](C)C(=O)N[C@@H](C)C(=O)N(C)[C@H](Cc1c(Br)[nH]c2ccccc12)C(N)=O`, the GI50 entry in [1] and in assay [2] was “inactive” throughout. Also, the outcome in [3], in assay [4], in assay [5], in [7] and in assay [8] was inactive. Further, the inhibition (commonly the drop in the measured response relative to a control, in per cent) at 10 µM in assay [24] was less than 25%.

The values above are taken from ChEMBL document CHEMBL1765004 (2011).
